Source: PubChem BioAssay
IDH1 mut inh – IDH1 R132H (human) inhibition; inhibition, % at 10 µM; IDH1 R132H reductase, diaphorase/resazurin fluorescence, 60 min; 0.18% of 70,000 active; AID 624101; O75874; in the data active means inhibition above about 34%; inconclusive means no clear call, values can overlap the other calls; inactive means below about 11%;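 further: 0% = DMSO and 100% = no enzyme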
Target sequence (O75874 whole entry R132H): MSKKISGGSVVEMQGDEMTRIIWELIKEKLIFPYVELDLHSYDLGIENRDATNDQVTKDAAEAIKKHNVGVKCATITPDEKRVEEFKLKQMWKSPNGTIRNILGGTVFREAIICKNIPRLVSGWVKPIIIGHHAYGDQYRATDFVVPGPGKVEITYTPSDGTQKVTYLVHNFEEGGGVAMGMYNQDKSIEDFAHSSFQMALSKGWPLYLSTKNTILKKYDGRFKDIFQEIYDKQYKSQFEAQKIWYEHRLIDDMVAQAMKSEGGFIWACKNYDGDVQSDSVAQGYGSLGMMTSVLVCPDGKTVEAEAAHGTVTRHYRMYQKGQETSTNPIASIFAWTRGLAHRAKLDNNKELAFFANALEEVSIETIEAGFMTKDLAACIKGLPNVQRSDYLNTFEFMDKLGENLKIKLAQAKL
T cruzi growth-1 – inhibitors of T. cruzi proliferation; T. cruzi beta-gal in NIH3T3, GalScreen luminescence, 90 h; inhibition, % at 8.34 µM; 5.9% of 77,000 active;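 active means mean inhibition above about 93%, with at least 55% of replicates each passing it, limit read from the data, passing the limit was not always enough; inconclusive means only one of those two conditions holds; inactive means neither condition holds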
GASC1 inh – inhibitors of human demethylase GASC-1 KDM4C; 0.15% of 96,000 active; Q9H3R0; GST-KDM4C 2-372, H3K9me3 peptide, LANCE TR-FRET; AID 720574; inhibition, % at 12.5 µM;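 active means mean replicate inhibition above about 25%, with at least 55% of replicates also reaching it, limit read from the data, passing the limit was not always enough; inconclusive means only one of those two conditions met; inactive means neither condition met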
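System: N-terminal GST-fused human GASC-1 (KDM4C) fragment, residues 2-372 / Amount: 10 nM GST-KDM4C in enzyme reaction / Also added: H3K9me3 peptide with Fe(II)/2OG / Times: 30 min demethylation and 1 h detection at room temperature / Signal: LANCE TR-FRET / Read-out basis: Fall in 671/618 emission ratio as inhibition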
Pf Dd2 inh – inhibitors of Plasmodium falciparum Dd2 growth; P. falciparum Dd2 growth, SYBR Green, 72 h; hits give low values; activity change, % at 10 µM; 2.3% of 94,000 active; in the data active means activity change below about -80%; inconclusive means no clear call, values can overlap the other calls
T cruzi growth-2 – Trypanosoma cruzi proliferation inhibition. shares compounds with T cruzi growth-1. T. cruzi beta-gal in NIH3T3, GalScreen luminescence, 90 h. inhibition, % at 8.35 µM. 72% of 5,600 active. AID 651739;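 active means mean replicate inhibition above about 95% and at least 55% of replicates individually reaching it, limit read from the data; inconclusive means only one of the two criteria is met; inactive means neither criterion is met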
T cruzi growth-3 – inhibitors of T. cruzi proliferation; shares compounds with T cruzi growth-1; T. cruzi beta-gal in NIH3T3, GalScreen luminescence, 90 h; inhibition, % at 2.09 µM; 21% of 5,600 active; AID 651740;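 active means mean inhibition above about 95%, with at least 55% of replicates also reaching it, limit read from the data; inconclusive means meets just one of the two conditions; inactive means meets neither condition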;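 further: plate controls were neutral control median for no effect and positive control median for full effect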
3T3 cytotox – NIH/3T3 (mouse) viability loss | NIH/3T3 viability, CellTiter-Glo ATP luminescence, 90 h | AID 651742 | 14% of 5,600 active | shares compounds with T cruzi growth-1 | cytotoxicity (signal decrease), % at 8.35 µM;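 active means mean signal decrease across replicates above about 35% based on untreated-well scatter, with enough replicates individually passing, limit read from the data; inconclusive means no rule stated though some were filed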;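 further: 0% = median of neutral control wells and 100% = median of positive control wells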
3T3 cytotox 2 – cytotoxicity in mouse NIH/3T3 fibroblasts; shares compounds with T cruzi growth-1; AID 651744; inhibition, % at 24.9 µM; 56% of 5,600 active; NIH/3T3 viability, CellTiter-Glo ATP luminescence, 90 h;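 active means mean loss of cell viability signal at or above a set limit, and enough replicates individually reaching it; inconclusive means meets only the mean limit or only the replicate share; inactive means meets neither condition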;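 further: 0% = median of neutral control wells and 100% = median of positive control wells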
Starred values were filed as active, the others as inactive; ? = inconclusive; . = no result shown. A selection: hits, their analogues and other compounds. The true share with any hit is near 5.9%.

SMILES	IDH1 mut inh	T cruzi growth-1	GASC1 inh	Pf Dd2 inh	T cruzi growth-2	T cruzi growth-3	3T3 cytotox	3T3 cytotox 2
CCC(=O)N[C@H]1C=C[C@@H](CC(=O)NCc2ccccc2F)O[C@H]1CO	0.1	24.9	-0.6	1.5	.	.	.	.
O=C(NCc1ccc(F)cc1)[C@@H]1[C@@H](CO)[C@@H]2Cn3c(cccc3=O)[C@H]1N2	.	?	-2.6	7.7	-31.5	-24.9	-18.9	-13.3
CCCC#Cc1cnc2c(c1)C(=O)N([C@@H](C)CO)C[C@@H](C)[C@H](CN(C)S(C)(=O)=O)O2	-6.2	43.8	1.9	15.9	.	.	.	.
C[C@H]1CN([C@@H](C)CO)S(=O)(=O)c2ccc(C#CC3CCCC3)cc2O[C@H]1CN(C)S(C)(=O)=O	-2.3	88.7	-2.6	0.1	.	.	.	.
O=C(C[C@H]1CC[C@H]2[C@@H](COC[C@H](O)CN2Cc2ccc(Oc3ccccc3)cc2)O1)N1CCN(c2ccccc2)CC1	.	134.4*	-0.1	-52.2	105.4*	44.2	6.9	38.2*
CCCC#Cc1ccc([C@H]2[C@@H](CO)N3CCCCN(Cc4ccncc4)C[C@@H]23)cc1	.	114.7*	0.7	-8.0	100.8*	28.2	?	70.8*
COc1ccc(-c2cnc3c(c2)C(=O)N([C@@H](C)CO)C[C@H](C)[C@@H](CN(C)S(=O)(=O)c2ccc(OC)cc2)O3)cc1	-7.6	105.5*	-0.6	-36.5	104.4*	57.6	8.9	?
CC(C)NC(=O)Nc1ccc2c(c1)C(=O)N([C@H](C)CO)C[C@H](C)[C@H](CN(C)S(=O)(=O)c1ccc(Cl)cc1)OCCCC[C@@H](C)O2	-0.3	43.5	-0.5	-68.3	.	.	.	.
COc1ccc(S(=O)(=O)Nc2ccc3c(c2)C(=O)N([C@@H](C)CO)C[C@@H](C)[C@@H](CN(C)S(=O)(=O)c2ccc(OC)cc2)OCCCC[C@@H](C)O3)cc1	1.5	100.2*	0.1	-63.5	106.6*	102.1*	-4.9	7.3
CCC(=O)N(C)C[C@@H]1Oc2cc(-c3ccc(F)cc3)ccc2S(=O)(=O)N([C@@H](C)CO)C[C@H]1C	3.3	45.9	0.9	-17.3	.	.	.	.
CNC[C@@H]1OCCCC[C@@H](C)Oc2ccc(NC(=O)Nc3ccc4c(c3)OCO4)cc2C(=O)N([C@H](C)CO)C[C@@H]1C	.	95.5*	1.2	24.9	17.9	3.0	9.1	18.4
Cc1ccc(-c2ccc([C@@H]3[C@H](CO)N4CCCCN(C(=O)c5ccc(F)cc5)C[C@@H]34)cc2)cc1	.	110.5*	-0.9	-71.9	97.9*	64.5	?	103.3*
CC(C)(C)[S@](=O)N1Cc2cc(C(=O)O)nc(-c3cccc(-c4ccc(F)cc4)c3)c2[C@@H]1CCO	.	.	4.7	34.6	.	.	.	.
O=C(C[C@H]1CC[C@H](NC(=O)C2CC2)[C@@H](CO)O1)NCc1ccncc1	-0.4	-36.1	-5.5	12.1	.	.	.	.
C[C@@H]1CN([C@@H](C)CO)C(=O)Cc2cc(NS(=O)(=O)c3ccc(F)cc3)ccc2O[C@H]1CN(C)Cc1ccccc1	0.8	114.0*	1.7	-29.9	111.5*	51.8	32.2	?
N#C[C@H]1[C@H](c2ccc(C3=CCCCC3)cc2)[C@@H](CO)N1C(=O)c1cccc(F)c1	.	98.1*	-1.3	-5.2	100.2*	40.4	10.0	44.8*
C[C@@H]1CCCCO[C@H](CN(C)C(=O)NC2CCCCC2)[C@H](C)CN([C@H](C)CO)C(=O)c2cc(NC(=O)CCC(F)(F)F)ccc2O1	.	34.7	2.0	-59.7	.	.	.	.
CC1(C)OC(=O)C=C[C@@]2(C)C1C[C@@H](O)[C@]1(C)C2CC[C@@]2(C)[C@H](c3ccoc3)OC(=O)C3OC321 (stereo partly drawn)	-0.1	.	.	.	.	.	.	.
C[C@H](CO)N1C[C@H](C)[C@@H](CN(C)Cc2ccccc2)OCCCC[C@H](C)Oc2ccc(NC(=O)CCCN(C)C)cc2C1=O	5.0	-11.1	2.4	14.2	.	.	.	.
C[C@@H]1CCCCO[C@H](CN(C)S(=O)(=O)c2cccs2)[C@@H](C)CN([C@H](C)CO)C(=O)c2cc(NS(=O)(=O)c3ccc(Cl)cc3)ccc2O1	0.4	65.6	1.5	-11.6	.	.	.	.
CCC(=O)N(C)C[C@H]1Oc2cc(C#Cc3ccncc3)ccc2S(=O)(=O)N([C@H](C)CO)C[C@H]1C	?	107.2*	16.8	-44.7	38.4	35.9	12.9	37.8*
